In ChEMBL document CHEMBL1131019, “Minimal-size, constrained corticotropin-releasing factor agonists with i-(i+3) Glu-Lys and Lys-Glu bridges” (1998):

Key:
Format in all cases: functional, Pituitary gland cell
Rattus norvegicus [1] = species: Rattus norvegicus; experiment: Percent in vito intrinsic activity (IA) was evaluated in pituitary cell culture assay
How it was run: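 ACTH release assay in cultured rat anterior pituitary cells from male Sprague–Dawley rats: 3-day culture, 1 h preincubation in 0.1% BSA medium, 3 h peptide exposure, ACTH in medium by radioimmunoassay. Intrinsic activity = ACTH released at maximal analogue dose divided by ACTH released at maximal CRF dose, ×100.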

Rattus norvegicus [2] = species: Rattus norvegicus; experiment: In vitro for agonist activity by measuring release of ACTH by rat pituitary cells in culture relative to human Corticotropin-Releasing factor (CRF)
How it was run: (§1)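 Male Sprague–Dawley rat anterior pituitary cells, collagenase-dissociated, plated at 0.16 × 10⁶ cells/well in 2% FBS medium. After 3 days, washed into 0.1% BSA medium, preincubated 1 h, washed again, then exposed to peptide for 3 h. Medium ACTH measured by radioimmunoassay.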

Rattus norvegicus [3] = species: Rattus norvegicus; experiment: Agonist activity by measuring release of ACTH by rat pituitary cells in culture relative to ovine Corticotropin-Releasing factor (CRF); how it was run: as §1

Structure (SMILES)	IA (Rattus norvegicus [1]) [%]	Potency (Rattus norvegicus [2])	Potency (Rattus norvegicus [3])
CCCC[C@H](NC(=O)[C@H](CCC(=O)O)NC(=O)[C@H](CC(C)C)NC(=O)[C@H](CCCC)NC(=O)[C@H](CCC(=O)O)NC(=O)[C@H](CCCN=C(N)N)NC(=O)[C@H](CC(C)C)NC(=O)[C@H](CC(C)C)NC(=O)[C@H](Cc1c[nH]cn1)NC(=O)[C@@H](Cc1ccccc1)NC(=O)[C@@H](NC(=O)[C@H](CC(C)C)NC(=O)[C@H](CC(=O)O)NC(=O)[C@H](CC(C)C)NC(C)=O)[C@@H](C)O)C(=O)N[C@@H](C)C(=O)N[C@@H](CCCCN)C(=O)N[C@@H](C)C(=O)N[C@@H](CCC(=O)O)C(=O)N[C@@H](CCC(N)=O)C(=O)N[C@@H](CCC(=O)O)C(=O)N[C@@H](C)C(=O)N[C@@H](CCC(=O)O)C(=O)N1C(=O)[C@H](C)NC(=O)[C@H](C)NC(=O)[C@@H](N)CCC(=O)NCCCC[C@H]1C(=O)N[C@@H](CC(N)=O)C(=O)N[C@@H](CCCN=C(N)N)C(=O)N[C@@H](CC(C)C)C(=O)N[C@@H](CC(C)C)C(=O)N[C@@H](CC(C)C)C(=O)N[C@@H](CCC(=O)O)C(=O)N[C@@H](CCC(=O)O)C(=O)N[C@@H](C)C(N)=O	93	0.073	
CCCC[C@H](NC(=O)[C@H](CCC(=O)O)NC(=O)[C@H](CC(C)C)NC(=O)[C@@H](NC(=O)[C@H](CCC(=O)O)NC(=O)[C@H](CCCN=C(N)N)NC(=O)[C@H](CC(C)C)NC(=O)[C@@H]1CCC(=O)NCCCC[C@H](NC(=O)[C@H](CC(C)C)NC(=O)[C@H](CC(=O)O)NC(=O)[C@H](CC(C)C)NC(=O)[C@H](CO)NC(=O)[C@@H](NC(=O)[C@@H]2CCCN2C(=O)[C@@H]2CCCN2C(C)=O)[C@@H](C)CC)C(=O)N[C@H](Cc2ccccc2)C(=O)N[C@@H](Cc2c[nH]cn2)C(=O)N1)C(C)C)C(=O)N[C@@H](C)C(=O)N[C@@H](CCCN=C(N)N)C(=O)N[C@@H](C)C(=O)N[C@@H](CCC(=O)O)C(=O)N[C@@H](CCC(N)=O)C(=O)N[C@@H](CC(C)C)C(=O)N[C@@H](C)C(=O)N[C@@H](CCC(N)=O)C(=O)N[C@@H](CCC(N)=O)C(=O)N[C@@H](C)C(=O)N[C@@H](Cc1c[nH]cn1)C(=O)N[C@@H](CO)C(=O)N[C@@H](CC(N)=O)C(=O)N[C@@H](CCCN=C(N)N)C(=O)N[C@@H](CCCCN)C(=O)N[C@@H](CC(C)C)C(=O)N[C@@H](CCCC)C(=O)N[C@@H](CCC(=O)O)C(=O)N[C@H](C(=O)N[C@H](C(N)=O)[C@@H](C)CC)[C@@H](C)CC			0.0004
CCCC[C@H](NC(=O)[C@H](CCCN=C(N)N)NC(=O)[C@H](CC(C)C)NC(=O)[C@H](CC(C)C)NC(=O)[C@H](CCC(=O)O)NC(=O)[C@H](CC(C)C)NC(=O)[C@H](CC(C)C)NC(=O)[C@H](CC(C)C)NC(=O)[C@H](CC(=O)O)NC(=O)[C@@H](NC(=O)[C@H](CO)NC(=O)[C@@H](NC(=O)[C@@H]1CCCN1C(=O)[C@@H]1CCCN1C(=O)CNC(=O)[C@H](CCC(=O)O)NC(=O)[C@@H]1CCCN1)[C@@H](C)CC)[C@@H](C)CC)C(=O)N[C@@H](CCCC)C(=O)N[C@H](C(=O)N[C@@H](CCC(=O)O)C(=O)N[C@H](C(=O)N[C@@H](CCC(=O)O)C(=O)N[C@@H](CCCCN)C(=O)N[C@@H](CCC(N)=O)C(=O)N[C@@H](CCC(=O)O)C(=O)N[C@@H](CCCCN)C(=O)N[C@@H](CCC(=O)O)C(=O)N[C@@H](CCCCN)C(=O)N1C(=O)[C@@H](C)NC(=O)[C@H](CCC(N)=O)NC(=O)[C@@H](N)CCC(=O)NCCCC[C@H]1C(=O)N[C@H](CC(N)=O)C(=O)N[C@H](CC(N)=O)C(=O)N[C@H](CCCN=C(N)N)C(=O)N[C@H](CC(C)C)C(=O)N[C@H](CC(C)C)C(=O)N[C@H](CC(C)C)C(=O)N[C@H](CC(=O)O)C(=O)N[C@@H](C(=O)N[C@@H](C(N)=O)[C@H](C)CC)[C@H](C)O)[C@@H](C)CC)[C@@H](C)CC			5.73
CCCC[C@H](NC(=O)[C@H](CCC(=O)O)NC(=O)[C@H](CC(C)C)NC(=O)[C@@H](NC(=O)[C@H](CCC(=O)O)NC(=O)[C@H](CCCN=C(N)N)NC(=O)[C@H](CC(C)C)NC(=O)[C@@H]1CCCCNC(=O)CC[C@H](NC(=O)[C@H](CC(C)C)NC(=O)[C@H](CC(=O)O)NC(=O)[C@H](CC(C)C)NC(=O)[C@H](CO)NC(=O)[C@@H](NC(=O)[C@@H]2CCCN2C(=O)[C@@H]2CCCN2C(C)=O)[C@@H](C)CC)C(=O)N[C@H](Cc2ccccc2)C(=O)N[C@@H](Cc2c[nH]cn2)C(=O)N1)C(C)C)C(=O)N[C@@H](C)C(=O)N[C@@H](CCCN=C(N)N)C(=O)N[C@@H](C)C(=O)N[C@@H](CCC(=O)O)C(=O)N[C@@H](CCC(N)=O)C(=O)N[C@@H](CC(C)C)C(=O)N[C@@H](C)C(=O)N[C@@H](CCC(N)=O)C(=O)N[C@@H](CCC(N)=O)C(=O)N[C@@H](C)C(=O)N[C@@H](Cc1c[nH]cn1)C(=O)N[C@@H](CO)C(=O)N[C@@H](CC(N)=O)C(=O)N[C@@H](CCCN=C(N)N)C(=O)N[C@@H](CCCCN)C(=O)N[C@@H](CC(C)C)C(=O)N[C@@H](CCCC)C(=O)N[C@@H](CCC(=O)O)C(=O)N[C@H](C(=O)N[C@H](C(N)=O)[C@@H](C)CC)[C@@H](C)CC			1.4
CC[C@H](C)[C@H](NC(=O)[C@H](CO)NC(=O)[C@H](CC(C)C)NC(=O)[C@H](CO)NC(=O)[C@H]1CCCN1C(=O)[C@H](CC(N)=O)NC(=O)[C@@H](N)CC(=O)O)C(=O)N[C@@H](CC(=O)O)C(=O)N[C@@H](CC(C)C)C(=O)N[C@H](C(=O)N[C@@H](Cc1ccccc1)C(=O)N[C@@H](Cc1c[nH]cn1)C(=O)N[C@@H](CC(C)C)C(=O)N[C@@H](CC(C)C)C(=O)N[C@@H](CCCN=C(N)N)C(=O)N[C@H](C(=O)N[C@@H](CC(C)C)C(=O)N[C@@H](CC(C)C)C(=O)N[C@@H](CCC(=O)O)C(=O)N[C@@H](CC(C)C)C(=O)N[C@@H](C)C(=O)N[C@@H](CCCN=C(N)N)C(=O)N[C@H](C(=O)N[C@@H](CCC(N)=O)C(=O)N[C@@H](CO)C(=O)N[C@@H](CCC(N)=O)C(=O)N[C@@H](CCCN=C(N)N)C(=O)N[C@@H](CCC(=O)O)C(=O)N[C@@H](CCCN=C(N)N)C(=O)N[C@@H](C)C(=O)N[C@@H](CCC(=O)O)C(=O)N[C@@H](CCC(N)=O)C(=O)N[C@@H](CC(N)=O)C(=O)N[C@@H](CCCN=C(N)N)C(=O)N[C@H](C(=O)N[C@H](C(=O)N[C@@H](Cc1ccccc1)C(=O)N[C@@H](CC(=O)O)C(=O)N[C@@H](CO)C(=O)N[C@H](C(N)=O)C(C)C)[C@@H](C)CC)[C@@H](C)CC)[C@@H](C)O)[C@@H](C)O)[C@@H](C)O (stereo in doubt; 37)		2.9	
